Measurements published in ChEMBL document CHEMBL5257059, “Pyridine-Based 1,2,4-Triazolo-Tethered Indole Conjugates Potentially Affecting TNKS and PI3K in Colorectal Cancer” (ACS Med Chem Lett, 2023).
The source made the active and inactive calls. The calls are words filed in the database; no cut-off is given here.

Tests used:
HT-29 [1] = test: Induction of cell cycle arrest in human HT-29 cells assessed as accumulation of cells at S phase at 2 uM incubated for 24 hrs by RNase/PI staining based flow cytometry analysis (reference value: 17.934 %); type: functional
[2] = target: Phosphatidylinositol 3-kinase regulatory subunit alpha (Homo sapiens) (UniProt P27986); test: Inhibition of PI3K-P85 phosphorylation in human HT-29 cells at 2 uM incubated for 72 hrs by Western blot analysis; type: cell-based
HT-29 [3] = test: Inhibition of phosphorylated PI3K-p85 protein expression in human HT-29 cells at 2 uM incubated for 72 hrs by Western blot analysis; type: functional, cell-based
HT-29 [4] = test: Inhibition of APC protein expression in human HT-29 cells at 2 uM incubated for 72 hrs by Western blot analysis; type: functional, cell-based
HT-29 [5] = test: Inhibition of PI3K-p85 protein expression in human HT-29 cells at 2 uM incubated for 72 hrs by Western blot analysis; type: functional, cell-based
HT-29 [6] = test: Inhibition of beta-catenin protein expression in human HT-29 cells at 2 uM incubated for 72 hrs by Western blot analysis; type: functional, cell-based
HT-29 [7] = test: Induction of cell cycle arrest in human HT-29 cells assessed as accumulation of cells at S phase at 1 uM incubated for 24 hrs by RNase/PI staining based flow cytometry analysis (reference value: 17.934 %); type: functional
HT-29 [8] = test: Inhibition of AXIN-2 protein expression in human HT-29 cells at 1 uM incubated for 72 hrs by Western blot analysis; type: functional, cell-based
HT-29 [9] = test: Induction of cell cycle arrest in human HT-29 cells assessed as accumulation of cells at subG1 phase at 1 uM incubated for 24 hrs by RNase/PI staining based flow cytometry analysis (reference value: 1.798%); type: functional
HT-29 [10] = test: Inhibition of AKT protein expression in human HT-29 cells at 1 uM incubated for 72 hrs by Western blot analysis; type: functional, cell-based
HT-29 [11] = test: Inhibition of AXIN-1 protein expression in human HT-29 cells at 1 uM incubated for 72 hrs by Western blot analysis; type: functional, cell-based
[12] = target: 182 kDa tankyrase-1-binding protein (Homo sapiens) (UniProt Q9C0C2); test: Inhibition of TAB-182 phosphorylation in human HT-29 cells at 1 uM incubated for 72 hrs by Western blot analysis; type: cell-based
HT-29 [13] = test: Inhibition of GSK-3beta protein expression in human HT-29 cells at 1 uM incubated for 72 hrs by Western blot analysis; type: functional, cell-based
HT-29 [14] = test: Induction of cell cycle arrest in human HT-29 cells assessed as accumulation of cells at G2/M phase at 1 uM incubated for 24 hrs by RNase/PI staining based flow cytometry analysis (reference value: 23.695 %); type: functional
HT-29 [15] = test: Induction of apoptosis in human HT29 cells assessed as increase in late apoptotic cells at 1 uM incubated for 24 hrs by annexin V/PI staining based flow cytometry analysis; type: functional, cell-based
Outline: (§1)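 Annexin/PI double staining of HT-29 cells after 24 h exposure at 1, 2 or 4 μM. Flow cytometry gated early apoptotic, late apoptotic and necrotic populations, reported as % of cells. Comparison to untreated control used two-way ANOVA followed by Tukey's post hoc analysis.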

HT-29 [16] = test: Inhibition of APC protein expression in human HT-29 cells at 1 uM incubated for 72 hrs by Western blot analysis; type: functional, cell-based
HT-29 [17] = test: Inhibition of pan-AKT protein expression in human HT-29 cells at 4 uM incubated for 72 hrs by Western blot analysis; type: functional, cell-based
[18] = target: Glycogen synthase kinase-3 beta (Homo sapiens) (UniProt P49841); test: Inhibition of GSK3beta phosphorylation in human HT-29 cells at 4 uM incubated for 72 hrs by Western blot analysis; type: cell-based
HT-29 [19] = test: Inhibition of beta-catenin protein expression in human HT-29 cells at 4 uM incubated for 72 hrs by Western blot analysis; type: functional, cell-based
HT-29 [20] = test: Induction of cell cycle arrest in human HT-29 cells assessed as accumulation of cells at G2/M phase at 4 uM incubated for 24 hrs by RNase/PI staining based flow cytometry analysis (reference value: 23.695 %); type: functional
HT-29 [21] = test: Inhibition of TAB-182 protein expression in human HT-29 cells at 4 uM incubated for 72 hrs by Western blot analysis; type: functional, cell-based
HT-29 [22] = test: Induction of mitochondrial ROS generation in human HT-29 cells at 4 uM by MitoSOX red dye based flow cytometry analysis; type: functional, cell-based
Outline: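 Mitochondrial superoxide in HT-29 cells was read with the mitochondria-localizing MitoSOX Red probe after treatment at 1, 2 or 4 μM. Flow cytometry histograms were acquired on 10,000 cells, and results were expressed as mean fluorescence intensity. Versus control, significance was tested by one-way ANOVA with Tukey's post hoc test.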

[23] = target: T1, Catenin beta-1 (Homo sapiens) (UniProt P35222); test: Inhibition of beta-catenin phosphorylation in human HT-29 cells at 4 uM incubated for 72 hrs by Western blot analysis; type: cell-based
T1 sequence (whole entry): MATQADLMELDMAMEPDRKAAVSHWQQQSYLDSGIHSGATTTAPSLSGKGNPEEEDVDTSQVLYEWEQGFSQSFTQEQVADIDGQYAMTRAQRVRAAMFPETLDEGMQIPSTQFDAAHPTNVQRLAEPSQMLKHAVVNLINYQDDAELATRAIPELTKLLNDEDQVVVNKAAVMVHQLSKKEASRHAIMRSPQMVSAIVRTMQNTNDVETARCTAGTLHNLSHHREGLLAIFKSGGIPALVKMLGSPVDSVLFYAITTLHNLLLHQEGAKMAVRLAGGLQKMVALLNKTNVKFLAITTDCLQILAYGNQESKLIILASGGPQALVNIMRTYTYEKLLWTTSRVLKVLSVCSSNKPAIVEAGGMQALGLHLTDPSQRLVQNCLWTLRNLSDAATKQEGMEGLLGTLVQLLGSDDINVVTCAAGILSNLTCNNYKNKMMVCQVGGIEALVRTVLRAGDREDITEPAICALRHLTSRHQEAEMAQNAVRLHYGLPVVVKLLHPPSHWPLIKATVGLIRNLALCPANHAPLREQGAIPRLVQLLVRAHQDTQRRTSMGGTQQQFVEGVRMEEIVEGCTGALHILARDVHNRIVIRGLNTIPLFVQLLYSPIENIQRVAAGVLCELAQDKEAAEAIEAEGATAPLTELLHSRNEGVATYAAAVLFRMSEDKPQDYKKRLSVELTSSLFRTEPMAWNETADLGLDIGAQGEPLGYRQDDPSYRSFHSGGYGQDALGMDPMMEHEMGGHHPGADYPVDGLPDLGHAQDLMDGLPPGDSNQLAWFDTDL

HT-29 [24] = test: Induction of apoptosis in human HT29 cells assessed as increase in late apoptotic cells at 4 uM incubated for 24 hrs by annexin V/PI staining based flow cytometry analysis; type: functional, cell-based; outline: as §1
HT-29 [25] = test: Downregulation of beta-catenin protein expression in human HT-29 cells at 4 uM by immunostaining based confocal microscopic analysis; type: functional, cell-based
HT-29 [26] = test: Inhibition of AXIN-2 protein expression in human HT-29 cells at 4 uM incubated for 72 hrs by Western blot analysis; type: functional, cell-based
HT-29 [27] = test: Induction of cell cycle arrest in human HT-29 cells assessed as accumulation of cells at G0/G1 phase at 4 uM incubated for 24 hrs by RNase/PI staining based flow cytometry analysis (reference value: 50.206%); type: functional

Sequence of 182 kDa tankyrase-1-binding protein (Homo sapiens) (Q9C0C2 whole entry): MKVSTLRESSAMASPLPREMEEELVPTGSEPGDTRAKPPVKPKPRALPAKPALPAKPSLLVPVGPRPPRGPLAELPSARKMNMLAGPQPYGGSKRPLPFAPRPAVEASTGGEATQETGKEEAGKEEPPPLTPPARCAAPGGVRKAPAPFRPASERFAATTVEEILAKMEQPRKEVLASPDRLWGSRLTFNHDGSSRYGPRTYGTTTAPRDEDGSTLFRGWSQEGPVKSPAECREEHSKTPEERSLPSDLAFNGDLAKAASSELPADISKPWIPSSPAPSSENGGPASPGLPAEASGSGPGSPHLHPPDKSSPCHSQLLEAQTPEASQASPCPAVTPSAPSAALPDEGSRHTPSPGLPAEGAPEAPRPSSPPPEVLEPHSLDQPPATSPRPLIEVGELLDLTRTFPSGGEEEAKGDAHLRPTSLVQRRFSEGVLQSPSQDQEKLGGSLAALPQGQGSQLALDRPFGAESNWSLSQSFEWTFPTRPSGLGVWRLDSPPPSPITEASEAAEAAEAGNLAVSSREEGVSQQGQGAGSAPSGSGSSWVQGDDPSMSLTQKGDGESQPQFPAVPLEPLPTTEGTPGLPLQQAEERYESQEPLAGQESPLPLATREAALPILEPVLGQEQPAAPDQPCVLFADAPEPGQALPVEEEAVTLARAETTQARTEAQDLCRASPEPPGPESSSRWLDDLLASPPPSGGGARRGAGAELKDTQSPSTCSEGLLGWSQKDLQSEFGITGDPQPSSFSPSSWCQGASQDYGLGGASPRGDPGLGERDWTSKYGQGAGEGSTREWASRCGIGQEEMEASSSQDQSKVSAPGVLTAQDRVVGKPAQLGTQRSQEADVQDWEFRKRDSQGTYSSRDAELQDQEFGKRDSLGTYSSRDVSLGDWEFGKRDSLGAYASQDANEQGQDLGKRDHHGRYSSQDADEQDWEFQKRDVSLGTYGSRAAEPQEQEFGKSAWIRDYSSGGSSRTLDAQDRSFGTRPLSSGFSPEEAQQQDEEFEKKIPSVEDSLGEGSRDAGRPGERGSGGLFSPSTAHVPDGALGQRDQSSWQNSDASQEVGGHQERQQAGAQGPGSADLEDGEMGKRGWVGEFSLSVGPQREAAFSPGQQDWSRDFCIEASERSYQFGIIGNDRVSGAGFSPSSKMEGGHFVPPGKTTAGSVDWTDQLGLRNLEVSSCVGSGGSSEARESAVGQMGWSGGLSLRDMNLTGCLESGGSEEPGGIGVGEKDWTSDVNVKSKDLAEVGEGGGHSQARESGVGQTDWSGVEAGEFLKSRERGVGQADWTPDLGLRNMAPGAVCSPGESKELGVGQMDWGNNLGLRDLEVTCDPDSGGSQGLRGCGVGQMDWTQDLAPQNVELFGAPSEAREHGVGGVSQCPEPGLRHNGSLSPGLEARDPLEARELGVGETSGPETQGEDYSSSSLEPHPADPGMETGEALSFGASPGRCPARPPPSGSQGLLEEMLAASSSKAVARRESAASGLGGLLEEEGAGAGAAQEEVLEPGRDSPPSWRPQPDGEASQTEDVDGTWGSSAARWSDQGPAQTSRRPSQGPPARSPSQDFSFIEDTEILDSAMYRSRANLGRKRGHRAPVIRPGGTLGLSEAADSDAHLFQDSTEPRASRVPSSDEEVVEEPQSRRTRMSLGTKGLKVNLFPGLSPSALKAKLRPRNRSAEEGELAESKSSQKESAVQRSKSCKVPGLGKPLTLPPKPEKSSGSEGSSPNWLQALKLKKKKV
Sequence of Glycogen synthase kinase-3 beta (Homo sapiens) (P49841 whole entry, looked up): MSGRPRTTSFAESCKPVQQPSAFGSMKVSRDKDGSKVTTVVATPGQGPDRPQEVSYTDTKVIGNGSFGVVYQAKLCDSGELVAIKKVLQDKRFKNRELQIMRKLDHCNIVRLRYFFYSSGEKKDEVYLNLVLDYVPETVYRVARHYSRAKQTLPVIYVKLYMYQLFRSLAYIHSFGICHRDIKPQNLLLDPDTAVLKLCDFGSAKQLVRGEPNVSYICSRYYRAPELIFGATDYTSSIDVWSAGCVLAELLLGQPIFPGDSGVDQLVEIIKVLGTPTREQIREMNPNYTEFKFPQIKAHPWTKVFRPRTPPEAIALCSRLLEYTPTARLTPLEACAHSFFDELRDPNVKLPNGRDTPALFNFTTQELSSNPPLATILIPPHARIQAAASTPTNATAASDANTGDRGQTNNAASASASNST
Sequence of Phosphatidylinositol 3-kinase regulatory subunit alpha (Homo sapiens) (P27986 whole entry): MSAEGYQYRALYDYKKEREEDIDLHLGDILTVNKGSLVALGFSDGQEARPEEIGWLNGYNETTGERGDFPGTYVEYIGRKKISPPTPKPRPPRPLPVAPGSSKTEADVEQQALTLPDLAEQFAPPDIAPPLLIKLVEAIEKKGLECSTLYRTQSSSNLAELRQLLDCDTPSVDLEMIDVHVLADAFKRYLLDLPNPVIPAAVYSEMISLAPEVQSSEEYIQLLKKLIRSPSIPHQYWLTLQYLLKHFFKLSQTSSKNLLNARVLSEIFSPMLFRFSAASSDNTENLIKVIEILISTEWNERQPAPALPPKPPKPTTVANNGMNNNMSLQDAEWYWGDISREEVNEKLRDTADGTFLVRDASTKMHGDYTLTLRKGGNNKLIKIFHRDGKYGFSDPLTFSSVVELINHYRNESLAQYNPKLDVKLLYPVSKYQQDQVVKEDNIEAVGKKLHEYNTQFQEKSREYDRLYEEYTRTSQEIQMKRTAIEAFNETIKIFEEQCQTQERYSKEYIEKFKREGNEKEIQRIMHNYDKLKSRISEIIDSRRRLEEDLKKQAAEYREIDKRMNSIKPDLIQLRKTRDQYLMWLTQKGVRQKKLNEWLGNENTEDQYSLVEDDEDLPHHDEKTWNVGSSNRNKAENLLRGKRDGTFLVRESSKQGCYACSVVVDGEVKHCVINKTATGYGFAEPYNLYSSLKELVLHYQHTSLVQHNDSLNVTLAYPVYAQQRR

With `Fc1ccccc1-n1c(SCCc2c[nH]c3ccccc23)nnc1-c1ccncc1` the Activity (HT-29 [1]) was 7.976%, the inhibition [2] was “Active” and the inhibition (HT-29 [3]) was “Active”. For the same compound, the inhibition (HT-29 [4]) was “Active”, the inhibition (HT-29 [5]) was “Active” and the inhibition (HT-29 [6]) was “Active”.

`COc1ccc(-n2c(SCCc3c[nH]c4ccccc34)nnc2-c2ccncc2)cc1` was tested, and the Activity (HT-29 [7]) was 9.899%, the inhibition (HT-29 [8]) was “Active” and the Activity (HT-29 [9]) was 1.225%. The inhibition (HT-29 [10]) was “Active”, the inhibition (HT-29 [11]) was “Active” and the inhibition [12] was “Active”. The inhibition (HT-29 [13]) was “Active”, the Activity (HT-29 [14]) was 22.841% and the Activity (HT-29 [15]) was “Active”. For the same compound, the inhibition (HT-29 [16]) was “Active”.

`COc1cccc(-n2c(SCCc3c[nH]c4ccccc34)nnc2-c2ccncc2)c1` was tested, and the inhibition (HT-29 [17]) was “Active”, the inhibition [18] was “Active” and the inhibition (HT-29 [19]) was “Active”. For the same compound, the Activity (HT-29 [20]) was 22.943%, the inhibition (HT-29 [21]) was “Active” and the Activity (HT-29 [22]) was “Active”. For the same compound, the inhibition [23] was “Active”, the Activity (HT-29 [24]) was “Active” and the Activity (HT-29 [25]) was “Active”. For the same compound, the inhibition (HT-29 [26]) was “Active” and the Activity (HT-29 [27]) was 42.657%.
